Compound activity (PubChem)
KCNQ1 block – inhibitors of human KCNQ1 channel, primary screen, cell-based, thallium flux, high-throughput; Potassium voltage-gated channel subfamily KQT member 1 (Homo sapiens), P51787; CHO-K1 KCNQ1, FluxOR thallium flux fluorescence; active compounds read high; B-score at 10 µM; hit rate 1.3% among 310,000;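 active = compounds whose thallium flux B-score, printed positive for inhibition, exceeds three library SD while starting fluorescence stays within three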;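 note: channel opened by potassium depolarization with thallium stimulus after 20 min compound exposure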
hERG rescue – hERG rescue from dofetilide block, primary screen, cell-based, CHO-hERG, FluxOR thallium flux, dofetilide IC70; AID 1511, 2009; dofetilide IC70 present; hit rate 0.51% among 310,000; Voltage-gated inwardly rectifying potassium channel KCNH2 (Homo sapiens), Q12809; activation (rescue from dofetilide block), less the hit threshold, % at 10 µM;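 active = activation above the mean of controls blocked by dofetilide plus 5 SD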;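 note: thallium influx through hERG after potassium depolarization seen as dye fluorescence rise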
KCNK3 block – human KCNK3 channel inhibitors, primary screen, CHO cells, FluxOR thallium flux, B-score; FluxOR fluorescence; active compounds read low; B-score at 10 µM; hit rate 0.84% among 340,000;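 active = B-score under library mean minus 4 SD, starting fluorescence ratio at most library mean plus 5 SD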;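 note: more negative B-score means stronger inhibition of thallium flux through KCNK3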
Target sequence (O14649 whole entry, looked up): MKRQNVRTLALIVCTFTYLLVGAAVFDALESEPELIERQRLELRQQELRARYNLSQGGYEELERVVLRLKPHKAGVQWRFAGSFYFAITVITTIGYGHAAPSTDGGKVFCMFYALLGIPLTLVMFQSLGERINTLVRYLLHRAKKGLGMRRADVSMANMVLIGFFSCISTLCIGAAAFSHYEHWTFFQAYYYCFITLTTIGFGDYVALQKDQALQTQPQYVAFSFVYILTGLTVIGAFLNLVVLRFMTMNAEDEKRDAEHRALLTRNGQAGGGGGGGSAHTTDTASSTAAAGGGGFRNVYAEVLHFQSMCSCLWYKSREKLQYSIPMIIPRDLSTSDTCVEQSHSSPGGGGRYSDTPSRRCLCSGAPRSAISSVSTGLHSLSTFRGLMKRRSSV
KCNK9 block – KCNK9 potassium channel inhibitors, primary screen, HEK293 cells, thallium flux. Potassium channel subfamily K member 9 (Homo sapiens), Q9NPC2. FluxOR thallium flux fluorescence; active compounds read low. B-score at 10 µM. hit rate 1.2% among 310,000. AID 488922, 2010;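 active = ratio B-score over 3 SD below the library mean, with starting fluorescence within 5 SD of its mean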;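 note: negative B-score means less thallium flux so channel inhibition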
KCNQ1 act – potentiators or activators of KCNQ1 channel, primary screen, cell-based, thallium flux, high-throughput. hit rate 0.35% among 310,000. AID 2648, 2010. B-score at 10 µM. CHO-K1 KCNQ1, thallium flux FluxOR fluorescence; active compounds read high;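 active = fluorescence ratio B-score, a plate-corrected score, at least three library SD, with initial intensity B-score within 5 SD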
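Assay system: CHO-K1 cells stably expressing KCNQ1. Medium: assay buffer for compound exposure, DMSO matched across wells. Timing: 37 °C overnight plating, 90-min dark dye load, 20-min compound pretreatment. Signal: kinetic FluxOR fluorescence, 10 s baseline plus 110 s post-stimulus.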
* marks the source's active call; other numbers are inactive results; i = inactive; nt = no result given. A selection: hits, their analogues and other compounds. The true share with any hit is near 3.1%.

SMILES	KCNQ1 block	hERG rescue	KCNK3 block	KCNK9 block	KCNQ1 act
CCCN1CCC(=O)N([C@H](CN=[N+]=[N-])CC(C)C)CC1	i	-11.0	i	i	i
COc1ccccc1Nc1cc(C(=O)N2CCc3ccccc3C2)c2ccccc2n1	i	-15.7	nt	i	i
O=C(Nc1nc2n(n1)C(c1ccc(Cl)cc1)CC(c1ccc(Cl)cc1)N2)c1ccco1 (stereo unspecified)	i	-9.7	nt	-7.68*	i
CC(Oc1cccc2ccccc12)C(=O)N/N=C/c1cccnc1 (stereo unspecified)	i	-6.1	i	i	i
COc1cc(S(=O)(=O)N2CC(=O)Nc3ccccc32)ccc1NC(C)=O	i	-3.7	i	i	i
CCOC(=O)c1cc(CC)sc1NC(=O)Cc1ccccc1	i	-12.6	i	-7.65*	i
Cc1cc(NCCCO)n2c(nc3ccccc32)c1C#N	i	-2.2	i	i	i
CCSc1ccccc1C(=O)Nc1ccc([N+](=O)[O-])cc1OC	i	-24.4	i	i	i
O=C(CSc1nc2ccc(NC(=O)CSc3nnnn3-c3ccccc3)cc2s1)Nc1ccccc1	i	-0.4	i	i	i
CCc1ccc(-c2nc(SCC(=O)N3CCOCC3)n[nH]2)cc1	i	10.1*	i	i	i
Cc1cc(C)c(S(=O)(=O)N2CCN(C(=O)c3ccc(-n4nc(C)c(Cl)c4C)cc3)CC2)c(C)c1	nt	nt	i	nt	nt
CN1C(=O)C2(OCC(C)([N+](=O)[O-])CO2)c2ccccc21 (stereo unspecified)	i	8.6*	i	i	i
FC(F)(F)c1ccc(Cl)c(N/N=C/c2ccc(N3CCOCC3)s2)c1	i	-1.5	i	-6.94*	i
COc1ccc(-c2cc(C(=O)OC(C)C(=O)Nc3c(C)n(C)n(-c4ccccc4)c3=O)c3ccccc3n2)cc1 (stereo unspecified)	i	-17.3	i	i	i
CCN(CC1COc2ccccc2O1)C(=O)c1ccc(Cl)c(S(=O)(=O)N2CC(C)OC(C)C2)c1 (stereo unspecified)	i	-14.8	i	i	i
CCCCn1c(N)c(N(CC(C)C)C(=O)c2ccc(-c3ccc(C(C)=O)cc3)o2)c(=O)[nH]c1=O	i	-14.7	i	i	i
O=C(CNS(=O)(=O)c1ccccc1)N1CCN(Cc2ccccc2)CC1	i	-6.6	i	i	i
CN1CCCC1CCNc1ccc2sc3ccccc3c(=O)c2c1 (stereo unspecified)	i	-25.2	i	-7.5*	i
Oc1ccccc1CN1CCCN(Cc2ccccc2O)C1	i	5.0*	i	i	i
O=C(OCCc1cc2ccccc2c(=O)o1)c1ccc(F)cc1	nt	nt	i	nt	nt
O=C(/C=C/c1ccccc1Cl)N(Cc1cccs1)C1CCS(=O)(=O)C1 (stereo unspecified)	i	-5.6	i	-7.5*	i
COc1cc([N+](=O)[O-])cc(/C=C2/SC(=S)N(Cc3ccccc3)C2=O)c1O	9*	-10.4	i	i	i
Cc1ccsc1/C=N/NC(=O)c1ccccn1	i	4.7*	i	i	i
Cc1cc(=O)n(C(C)c2ccccc2)n1C(C)c1ccccc1 (stereo unspecified)	nt	nt	i	nt	nt
Fc1ccccc1-c1nc(-c2ccc(Br)o2)no1	i	-6.7	i	i	i
SMILES	KCNQ1 block	hERG rescue	KCNK3 block	KCNK9 block	KCNQ1 act
Cc1cccc(-n2c(N)c(-c3nc4ccccc4n3C)c3nc4ccccc4nc32)c1	i	-14.5	-8.76*	i	i
O=c1c2sc3nc(N4CCOCC4)c4c(c3c2ncn1-c1ccccc1)CCCC4	i	-9.4	i	i	i
COc1ccc(C)cc1Nc1n[n+](-c2ccccc2)c(-c2ccc(OC)c(OC)c2OC)s1	11*	-25.1	i	i	i
CCC1Nc2ncnc(N3CCOCC3)c2N(Cc2ccc(Br)cc2)C1=O (stereo unspecified)	nt	nt	i	nt	nt
CN(C)CCN(C(=O)c1cccc2ccccc12)c1nc2cc3c(cc2s1)OCO3	6*	-21.4	i	i	i
COc1ccc(C)cc1NC(=O)NCc1ccco1	i	-22.1	i	i	i
Oc1c(Br)cc(Br)cc1/C=N/c1nc2c(s1)CCCC2	i	-28.2	i	i	13*
N#C/C(=C\c1ccc(N2CCOCC2)o1)C(=O)Nc1ccc(O)cc1	7*	-25.4	i	i	i
CN(C(=O)c1ccc(NC(=O)Cc2ccc(NC(=O)C3CCCN(C(=O)C4CCC4)C3)cc2)cc1)C1CCCC1 (stereo unspecified)	nt	nt	i	nt	nt
COc1ccc(CC(=O)Oc2ccc(C(C)C)cc2)cc1S(=O)(=O)N1CCOCC1	i	-12.4	i	i	i
Nc1ccn(Cc2ccccc2)n1	i	41.0*	i	i	i
Cc1ccc(C(=O)NCCC(=O)NCc2cc(=O)n(C)c(=O)n2C)cc1	i	-5.5	i	i	8*
Cc1nc2sc(C(c3ccccc3)N3CCN(C(=O)c4ccco4)CC3)c(O)n2n1 (stereo unspecified)	i	1.6	i	i	12*
O=C(NCC1CC1(Cl)Cl)Nc1ccc(Cl)c(Cl)c1 (stereo unspecified)	i	-14.7	i	-8.42*	i
O=C(NNC(=S)Nc1ccc(C(=O)O)c(O)c1)c1ccncc1	nt	nt	i	nt	nt
Cc1ccnn1CCC(=O)N1CCCC(Nc2ccc(F)c(F)c2)C1 (stereo unspecified)	i	-4.7	i	i	i
CN(Cc1ccc(OC(F)F)cc1)C(=O)c1cccc(S(=O)(=O)N2CCN(Cc3ccccc3)CC2)c1	nt	nt	i	nt	nt
CCC1C(=O)CC(c2ccccc2)NC1c1ccccc1 (stereo unspecified)	i	-5.3	i	-6.57*	i
CC1(C)O[C@@H]2[C@H](O1)[C@@H](COS(=O)(=O)O)O[C@H]2n1c(=S)[nH]c2c(=O)[nH]c(N)nc21	nt	nt	i	nt	nt
O=C(COc1cc2oc(=O)c3c(c2cc1Cl)CCC3)NCC(O)c1ccccc1 (stereo unspecified)	i	-9.3	i	i	i
CCCC(c1nnnn1CC1CCCO1)N1CCN(c2nc3ccccc3s2)CC1 (stereo unspecified)	i	-7.2	i	i	i
COc1ccccc1-c1cn[nH]c1-c1ccc(OCc2ccc(F)cc2)cc1O	6*	-11.8	i	i	i
COc1cccc(CNC(=O)CN2C(=O)COc3ccc(S(=O)(=O)N4CCOCC4)cc32)c1	i	-3.6	i	i	i
Cc1ccc(Nc2nnc(-c3ccc(N4CCOCC4)c([N+](=O)[O-])c3)c3ccccc23)cc1	7*	-9.9	i	i	i
COc1ccc(NC(=O)NCCCCc2ccccc2)c(OC)c1	i	4.6*	i	i	i
COc1cc(OC)cc(-c2nnc(Nc3nc4c(F)cccc4s3)o2)c1	i	5.9*	i	i	22*
